Test results from ChEMBL document CHEMBL4190218, “Potent Inhibitor of Drug-Resistant HIV-1 Strains Identified from the Medicinal Plant Justicia gendarussa” (J Nat Prod, 2017).
pIC50: −log10 of the molar value.

Tests used:
[1] = test system: Human immunodeficiency virus 1; test: Antiviral activity against HIV1 virions derived from […] or HIV/HA virions infected 293T cells using human A549 cells as target cells assessed as inhibition of viral replication using compound pre-mixed virions followed by incubation with target cells for 24 hrs by luciferase reporter gene assay based defective HIV1 pseudoviral assay; type: functional, organism-based; conditions: Human immunodeficiency virus 1, 24 h
Outline: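 Pseudovirions made by cotransfecting 293T cells with VSV-G, or HA plus NA, envelope plasmids and pNL4-3-Luc.R-.E- vector; supernatant collected at 48 h and filtered. A549 cells, 0.5 × 10^5/well in DMEM. Virus (~2 × 10^6 RLUs) premixed with sample, incubated with cells 24 h, then medium replaced. Luciferase read in lysates 48 h postinfection. Three experiments, each triplicate.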

[2] = test system: Human immunodeficiency virus 1; test: Antiviral activity against NNRTI-resistant HIV1 isolate N119 infected in PHA-stimulated human PBMC assessed as reduction in p24 level after 7 days by ELISA; type: functional, organism-based; conditions: Human immunodeficiency virus 1, isolate N119, PBMC, 168 h
Outline: (§1)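 Donor PBMCs in R-3 medium (RPMI 1640, 15−20% FBS, 5% IL-2, penicillin/streptomycin, 2 mM L-glutamine), PHA-stimulated (2−3 μg/mL) 7 days; 1 × 10^5 cells/well with compound, challenged with 1000 TCID50 virus. p24 in supernatant by ELISA after 7 days. Seven concentrations (5, 1, 0.2, 0.04, 0.008, […], 0 μg/mL); IC50 versus no-drug wells; AZT positive control; three experiments, each triplicate.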

[3] = test system: Human immunodeficiency virus 1; test: Antiviral activity against NRTI-resistant HIV1 isolate 1617-1 infected in PHA-stimulated human PBMC assessed as reduction in p24 level after 7 days by ELISA; type: functional, organism-based; conditions: Human immunodeficiency virus 1, isolate 1617-1, PBMC, 168 h; outline: as §1
[4] = test system: Human immunodeficiency virus 1; test: Antiviral activity against HIV1 isolate LAV infected in PHA-stimulated human PBMC assessed as reduction in p24 level after 7 days by ELISA; type: functional, organism-based; conditions: Human immunodeficiency virus 1, isolate LAV, 168 h; outline: as §1
[5] = test system: Human immunodeficiency virus 1; test: Antiviral activity against HIV1/VSV-G pseudovirus infected in human A549 cells assessed as downregulation of R/U5 gene expression at 0.005 ug/ml after 48 hrs by Taqman-based real-time PCR analysis; type: functional; conditions: Human immunodeficiency virus 1, A549, 48 h
Outline: (§2)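 A549 cells infected with VSV-G/HIV pseudovirus while treated with compound or AZT, 10-fold dilutions from 5 μg/mL, triplicate. After 48 h, cells processed for reverse transcription and TaqMan real-time PCR. R/U5 amplicon reads early transcripts, U5/gag reads late transcripts; GAPDH and 18S as internal controls.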

[6] = test system: Human immunodeficiency virus 1; test: Antiviral activity against HIV1/VSV-G pseudovirus infected in human A549 cells assessed as downregulation of U5/gag gene expression at 0.005 ug/ml after 48 hrs by Taqman-based real-time PCR analysis; type: functional; conditions: Human immunodeficiency virus 1, A549, 48 h; outline: as §2
HeLa = test: Cytotoxicity against human HeLa cells at 19 uM after 48 hrs by CellTiter 96 AQueous one solution cell proliferation assay; type: cell-based
Outline: (§3)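 About 5000 cells/well in DMEM with FBS and penicillin/streptomycin; compound in DMSO added next day, 24 h at 37 °C, 5% CO2, then medium replaced. At 48 h after addition, CellTiter 96 Aqueous One added for 4 h, stopped with 10% SDS, absorbance read at 450 nm.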

[7] = test system: Human immunodeficiency virus 1; test: Antiviral activity against HIV1 isolate LAV0.04 infected in PHA-stimulated human PBMC assessed as reduction in p24 level after 7 days by ELISA; type: functional, organism-based; outline: as §1
[8] = test system: Human immunodeficiency virus 1; test: Antiviral activity against HIV1 isolate 89.6 infected in PHA-stimulated human PBMC assessed as reduction in p24 level after 7 days by ELISA; type: functional, organism-based; outline: as §1
[9] = test system: Human immunodeficiency virus 1; test: Antiviral activity against HIV1 isolate BAL infected in PHA-stimulated human PBMC assessed as reduction in p24 level after 7 days by ELISA; type: functional, organism-based; outline: as §1
A549 = test: Cytotoxicity against human A549 cells at 19 uM after 48 hrs by CellTiter 96 AQueous one solution cell proliferation assay; type: cell-based; conditions: a549, 48 h; outline: as §3
[10] = Cytotoxicity against human PBMC after 48 hrs by CellTiter 96 AQueous one solution cell proliferation assay; type: cell-based
[11] = test system: Human immunodeficiency virus 1; test: Antiviral activity against HIV1 isolate SF162 infected in PHA-stimulated human PBMC assessed as reduction in p24 level after 7 days by ELISA; type: functional, organism-based; outline: as §1
[12] = test system: Human immunodeficiency virus 1; test: Antiviral activity against HIV1/VSV-G pseudovirus infected in human A549 cells assessed as downregulation of R/U5 gene expression after 48 hrs by Taqman-based real-time PCR analysis; type: functional; outline: as §2
[13] = test system: Human immunodeficiency virus 1; test: Antiviral activity against HIV1/VSV-G pseudovirus infected in human A549 cells assessed as downregulation of U5/gag gene expression after 48 hrs by Taqman-based real-time PCR analysis; type: functional; outline: as §2
[14] = Human immunodeficiency virus 1, isolate LAV0.04, PBMC, 168 h
[15] = Human immunodeficiency virus 1, isolate 89.6, PBMC, 168 h
[16] = Human immunodeficiency virus 1, isolate BAL, PBMC, 168 h
[17] = Human immunodeficiency virus 1, isolate SF162, PBMC, 168 h

| SMILES | pIC50 [1] | pIC50 [2] | pIC50 [3] | pIC50 [4] | Activity [7] | pIC50 [7, 14] | Activity [8] | pIC50 [8, 15] | Activity [9] | pIC50 [9, 16] | Activity [11] | pIC50 [11, 17] | other results |
| --- | --- | --- | --- | --- | --- | --- | --- | --- | --- | --- | --- | --- | --- |
| COc1cc2c(O[C@@H]3OC[C@@H](O)[C@H](O)[C@H]3O)c3c(c(-c4ccc5c(c4)OCO5)c2cc1OC)C(=O)OC3 | 6.29 | – | – | – | – | – | – | – | – | – | – | – | – |
| COc1cc2c(O[C@@H]3O[C@H](CO)[C@@H](O)[C@H](O)[C@H]3O)c3c(c(-c4ccc5c(c4)OCO5)c2cc1OC)C(=O)OC3 | 6.11 | – | – | – | – | – | – | – | – | – | – | – | – |
| COc1cc2c(O)c3c(c(-c4ccc5c(c4)OCO5)c2cc1OC)C(=O)OC3 [DIPHYLLIN] | 5.77 | – | – | – | – | – | – | – | – | – | – | – | – |
| Cc1ccnc2c1NC(=O)c1cccnc1N2C1CC1 [NEVIRAPINE] | – | < 4.00 | 6.81 | 6.27 | – | – | – | – | – | – | – | – | – |
| COc1cc2c(O[C@@H]3O[C@H](C)[C@@H](O)[C@H](O)[C@H]3O)c3c(c(-c4ccc5c(c4)OCO5)c2cc1OC)C(=O)OC3 [PATENTIFLORIN A] | 7.57 | 7.33 | 7.21 | 6.97 | Dose-dependent effect | 7.62 | Dose-dependent effect | 7.49 | Dose-dependent effect | 7.52 | Dose-dependent effect | 7.43 | inhibition at 0.005 µg/mL [5]: 75%; inhibition at 0.005 µg/mL [6]: 75%; Activity (HeLa): Non-Toxic; pIC50 ([7]; pbmc): 7.49; pIC50 ([8]; pbmc): 7.51; pIC50 ([9]; pbmc): 7.49; Activity (A549): Non-Toxic; CC50 at 48 h [10]: 75 µM; pIC50 ([11]; pbmc): 7.52 |
| Cc1cn([C@H]2C[C@H](N=[N+]=[N-])[C@@H](CO)O2)c(=O)[nH]c1=O [ZIDOVUDINE] | – | 8.28 | 5.45 | 7.14 | Dose-dependent effect | 7.10 | Dose-dependent effect | 7.02 | Dose-dependent effect | 7.11 | Dose-dependent effect | 7.07 | Activity [12]: Dose-dependent effect; inhibition (INH) [12]: 40%; Activity [13]: Dose-dependent effect; inhibition (INH) [13]: 40% |
